According to ChEMBL document CHEMBL1121507, “Bronchodilator and antiulcer phenoxypyrimidinones” (1980):

Key:
[1] = test system: Cavia porcellus; assay: Evaluation of bronchodilator activity at dose 60 mg/kg perorally 1 hr prior to histamine aerosol exposure.; type: functional; conditions: route oral
Summary of the method: (§1)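 Guinea pigs received drug po, dissolved in 1 N HCl or suspended in vehicle, 1 h before challenge. The challenge was 0.4% aqueous histamine nebulized at 6 psi into a closed chamber. Respiratory status was scored 0–4 (4 = unconsciousness). Percent protection compares the total score of 8 treated animals with a control group of 8 (control = 0, complete protection = 100), giving a single value.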

[2] = test system: Rattus norvegicus; assay: Evaluation of antiulcer activity (% decrease in total number of lesions in cold-restraint, stressed rats) at peroral dose 10 mg/kg.; type: functional; conditions: route oral
Summary of the method: (§2)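 Nonfasted female Sprague–Dawley rats (90–120 g) were immobilized supine and held at 12 °C for 3 h to induce gastric ulceration. Drug was suspended in saline with 10 g/L carboxymethylcellulose and 1 g/L Tween 80 and given po or ip 3 h before stress. Rats were then killed and stomachs removed. Readout: percent decrease in total lesion number versus controls. Active: p ≤ 0.05.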

[3] = test system: Cavia porcellus; assay: Respiratory status of guinea pigs exposed to histamine aerosol expressed as percent protection 2 hr at a dose of 60 mg/kg (po)
[4] = test system: Cavia porcellus; assay: Respiratory status of guinea pigs exposed to histamine aerosol expressed as percent protection at a dose of 30 mg/kg (po); type: functional; summary of the method: as §1
[5] = test system: Cavia porcellus; assay: Respiratory status of guinea pigs exposed to histamine aerosol expressed as percent protection at a dose of 60 mg/kg (po); type: functional; summary of the method: as §1
[6] = test system: Cavia porcellus; assay: Respiratory status of guinea pigs exposed to histamine aerosol expressed as percent protection 8 hr at a dose of 60 mg/kg (po)
[7] = test system: Cavia porcellus; assay: Respiratory status of guinea pigs exposed to histamine aerosol expressed as percent protection at a dose of 10 mg/kg (po); type: functional; summary of the method: as §1
[8] = test system: Cavia porcellus; assay: Respiratory status of guinea pigs exposed to histamine aerosol expressed as percent protection at a dose of 3 mg/kg (po); type: functional; summary of the method: as §1
[9] = test system: Rattus norvegicus; assay: Evaluation of antiulcer activity( percent decrease in total number of lesions in cold-restraint, stressed rats) at intraperitoneal dose at 100 mg/kg; Inactive; type: functional; summary of the method: as §2
[10] = test system: Cavia porcellus; assay: Respiratory status of guinea pigs exposed to histamine aerosol expressed as percent protection 4 hr at a dose of 60 mg/kg (po)
[11] = test system: Rattus norvegicus; assay: Evaluation of antiulcer activity( percent decrease in total number of lesions in cold-restraint, stressed rats) at intraperitoneal dose at 32 mg/kg; Inactive; type: functional; summary of the method: as §2
[12] = test system: Rattus norvegicus; assay: Evaluation of antiulcer activity( percent decrease in total number of lesions in cold-restraint, stressed rats) at intraperitoneal dose at 100 mg/kg; Active; type: functional; summary of the method: as §2
[13] = test system: Rattus norvegicus; assay: Evaluation of antiulcer activity (percent decrease in total number of lesions in cold-restraint, stressed rats) at peroral dose 10 mg/kg; Active; type: functional; conditions: route oral; summary of the method: as §2
[14] = test system: Cavia porcellus; assay: Respiratory status of guinea pigs exposed to histamine aerosol expressed as percent protection 8 hr at a dose of 60 mg/kg (po); type: functional
Summary of the method: (§3)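 Duration study in guinea pigs: 60 mg/kg po given 2, 4 or 8 h before exposure to aerosol from 0.4% aqueous histamine nebulized at 6 psi in a closed chamber. Respiratory distress was scored 0–4. Percent protection compares the total score of 8 treated animals with 8 controls (control = 0, complete protection = 100).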

[15] = test system: Cavia porcellus; assay: Respiratory status of guinea pigs exposed to histamine aerosol expressed as percent protection 4 hr at a dose of 60 mg/kg (po); type: functional; summary of the method: as §3
[16] = test system: Cavia porcellus; assay: Respiratory status of guinea pigs exposed to histamine aerosol expressed as percent protection 2 hr at a dose of 60 mg/kg (po); type: functional; summary of the method: as §3
[17] = test system: Rattus norvegicus; assay: Evaluation of antiulcer activity (percent decrease in total number of lesions in cold-restraint, stressed rats) at peroral dose 10 mg/kg; Inactive; conditions: route oral
[18] = test system: Rattus norvegicus; assay: Evaluation of antiulcer activity (percent decrease in total number of lesions in cold-restraint, stressed rats) at intraperitoneal dose at 100 mg/kg; Inactive; type: functional; summary of the method: as §2
[19] = test system: Rattus norvegicus; assay: Evaluation of antiulcer activity (percent decrease in total number of lesions in cold-restraint, stressed rats) at intraperitoneal dose at 100 mg/kg; Active; type: functional; summary of the method: as §2
[20] = test system: Cavia porcellus; assay: Evaluation of bronchodilator activity at dose 60 mg/kg perorally 1 hr prior to histamine aerosol exposure; 20-30; type: functional; conditions: route oral
Summary of the method: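 Guinea pigs got 60 mg/kg po, either dissolved in 1 N HCl or suspended in vehicle; controls got vehicle. After 1 h each was challenged with histamine aerosol: 0.4% aqueous histamine nebulized at 6 psi into a closed chamber. Respiration was scored 0–4, with 4 being unconsciousness. Percent protection came from comparing the total score of eight treated animals with a control group of eight, giving a single value.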

| Structure (SMILES) | Protection [1] | Decrease [2] | Decrease [9] | further results |
| --- | --- | --- | --- | --- |
| Oc1ncncc1Oc1ccccc1Cl | 13% |  |  |  |
| Oc1ncc(Oc2ccc(Cl)cc2)cn1 | 92% | 7% | 0% | Protection [3]: 94%; Protection [4]: 71%; Protection [5]: 92%; Protection [6]: 88%; Protection [7]: 37%; Protection [8]: 22%; Protection [10]: 94% |
| Oc1ncncc1Oc1cccc(Cl)c1 | 13% |  |  | Decrease [11]: 18% |
| COc1ccc(Oc2cncnc2O)cc1 | 26% | 0% |  |  |
| Cc1cc(C)cc(Oc2cnc(O)nc2)c1 | 38% | 50% |  | Decrease [12]: 53% |
| Cc1ccc(Oc2cnc(O)nc2)cc1 | 86% |  | 0% | Decrease [13]: 57%; Protection [14]: 10%; Protection [15]: 8%; Protection [4]: 81%; Protection [5]: 86%; Protection [16]: 86%; Protection [7]: 18%; Protection [8]: 2% |
| Oc1ncc(Oc2ccc(Cl)cc2Cl)cn1 | 47% | 22% | 19% |  |
| Cc1ccc(Oc2cnc(O)nc2)cc1C | 14% | 54% | 53% |  |
| Cc1cccc(Oc2cnc(O)nc2O)c1 | 7% | 0% |  | Decrease [12]: 67% |
| CSc1ccc(Oc2cnc(O)nc2)cc1 | 55% | 0% | 0% |  |
| Oc1ncc(Oc2ccccc2)cn1 | 28% |  |  | Decrease [13]: 37%; Decrease [12]: 81% |
| Cc1ccccc1Oc1cnc(O)nc1 | 6% | 0% | 25% |  |
| COc1ccc(Oc2cnc(O)nc2)cc1 | 45% | 0% | 0% |  |
| CCc1ccc(Oc2cnc(O)nc2)cc1 | 98% | 0% | 27% |  |
| CCc1cccc(Oc2cnc(O)nc2)c1 | 3% | 28% |  | Decrease [12]: 53% |
| Cc1cc(Oc2cnc(O)nc2)ccc1Cl | 6% | 0% | 14% |  |
| Oc1ncncc1Oc1ccccc1 | 23% | 0% |  |  |
| Cc1cccc(Oc2cncnc2O)c1 | 28% | 0% |  |  |
| Oc1ncc(Oc2ccc(Br)cc2)cn1 | 90% | 0% | 0% |  |
| Oc1ncc(Oc2cccc(Cl)c2)cn1 | 22% | 22% | 0% |  |

| Structure (SMILES) | Protection [1] | Decrease [2] | Decrease [9] | further results |
| --- | --- | --- | --- | --- |
| COc1cccc(Oc2cncnc2O)c1 | 7% | 0% |  |  |
| Oc1ncc(Sc2ccc(Cl)cc2)cn1 | 63% |  |  |  |
| Oc1ncc(Oc2ccccc2)c(O)n1 | 25% | 22% |  |  |
| Oc1ncncc1Oc1ccc(Cl)c(Cl)c1 | 45% |  |  |  |
| Oc1ncc(Sc2ccccc2)cn1 | 23% | 45% | 47% |  |
| Cc1ccc(Oc2cnc(O)nc2)c(C)c1 |  |  | 0% | Decrease [17]: 6% |
| Oc1ncc(Oc2ccc(Cl)cc2)c(O)n1 | 50% | 35% |  |  |
| Cc1ccc(Oc2cnc(O)nc2O)cc1 | 35% | 0% |  |  |
| Oc1ncc(Oc2cccc(C(F)(F)F)c2)cn1 | 26% | 39% |  |  |
| CC(C)c1ccc(Oc2cnc(O)nc2)cc1 | 0% | 0% | 9% |  |
| Oc1ncncc1Oc1ccc(F)cc1 | 80% | 28% |  |  |
| Oc1ncc(Oc2ccc(F)cc2)cn1 | 66% | 0% | 0% |  |
| COc1cccc(Oc2cnc(O)nc2)c1 | 3% | 55% |  | Decrease [12]: 82% |
| C[S+]([O-])c1ccc(Oc2cnc(O)nc2)cc1 (configuration not stated) | 10% | 50% | 0% |  |
| Oc1ncncc1Oc1ccc(Cl)cc1 | 92% |  |  | Decrease [18]: 0% |
| Cc1ccc(Oc2cncnc2O)cc1 | 92% | 27% |  |  |
| Cc1cccc(Sc2cnc(O)nc2)c1 |  |  |  | Decrease [17]: 0%; Decrease [19]: 78% |
| Cc1ccc(Sc2cnc(O)nc2)cc1 | 26% | 18% |  | Decrease [12]: 64% |
| Cn1c(=O)c2nc[nH]c2n(C)c1=O.O [THEOPHYLLINE] |  |  |  | Protection [20]: 20% |
| Cc1cccc(Oc2cnc(=O)[nH]c2)c1 [TOLIMIDONE] | 3% |  |  | Decrease [13]: 38%; Decrease [12]: 70% |
